In paper PMC12377214 (RSC Advances, 2025):
Where “and” joins values, the source holds several entries; their conditions need not be identical. Equal values may be shown once. Blank lines part the entries; values can stand above or below the molecule they belong to.

How the values were obtained:
[1] = system: A498 (kidney carcinoma); assay: Antiproliferative SRB assay, A-498; type: cell-based, human; details: for IC50: Homo sapiens, A498, 72 h, read-out: pIC50 A-498 (converted); for Selectivity index (SI) A498: IC50 BALB/3T3 / IC50 A498
[2] = system: HepG-2 (hepatocellular carcinoma); assay: Antiproliferative SRB assay, HepG2; type: cell-based, human; details: for IC50: Homo sapiens, HepG2, 72 h, read-out: pIC50 HepG2 (converted); for Selectivity index (SI) HepG2: IC50 BALB/3T3 / IC50 HepG2
[3] = system: MDA-MB-231 (breast adenocarcinoma); assay: Antiproliferative SRB assay, MDA-MB-231; type: cell-based, human; details: for IC50: Homo sapiens, MDA-MB-231, 72 h, read-out: pIC50 MDA-MB-231 (converted); for Selectivity index (SI) MDA-MB-231: IC50 BALB/3T3 / IC50 MDA-MB-231
[4] = biological target: T1, xanthine oxidase (XO) (Homo sapiens, UniProt P47989); assay: Kinetics of xanthine oxidase inhibition; type: biochemical; details: for V max: XO alone 2.25 / 2.21; for K m: XO alone Km 40
[5] = biological target: T1, xanthine oxidase (XO); assay: Xanthine oxidase inhibition assay; type: biochemical
[6] = biological target: VEGFR-2 (Homo sapiens, UniProt P35968); assay: In vitro VEGFR-2 kinase inhibitory assay; type: biochemical
[7] = biological target: CDK6/Cyclin D3 (Homo sapiens, UniProt Q00534); assay: In vitro CDK6 inhibitory assay; type: biochemical
[8] = system: MV4-11 cell line; assay: Cell cycle analysis; type: cell-based; details: for Cell percentage SubG1: control 7.12 ± 0.569; for Cell percentage G2/M: control 20.98 ± 0.614; for Cell percentage S: control 24.54 ± 2.475; for Cell percentage G0/G1: control 45.40 ± 3.051
[9] = system: MV4-11 cell line; assay: Antiproliferative MTT assay, MV4-11; type: cell-based; details: Homo sapiens, MV4-11, read-out: Anti-proliferative IC50 MV4-11
Summary of the method: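 MV4-11 cells grown in RPMI 1640 with stable glutamine, 10% FBS, 1.0 mM sodium pyruvate and penicillin/streptomycin at 37 °C, 5% CO2. Seeded at 2000 cells/well, then treated after 24 h with test compound (DMSO stock of 10 mg mL−1 diluted in medium; 0.1–100 μg mL−1) for 72 h. MTT added for 4 h, formazan dissolved in DMF, A570 read. IC50 calculated.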

[10] = system: MV4-11 cell line; details: MV4-11 cancer cell line; cited from earlier work

Chain of VEGFR-2 (P35968 20-1356): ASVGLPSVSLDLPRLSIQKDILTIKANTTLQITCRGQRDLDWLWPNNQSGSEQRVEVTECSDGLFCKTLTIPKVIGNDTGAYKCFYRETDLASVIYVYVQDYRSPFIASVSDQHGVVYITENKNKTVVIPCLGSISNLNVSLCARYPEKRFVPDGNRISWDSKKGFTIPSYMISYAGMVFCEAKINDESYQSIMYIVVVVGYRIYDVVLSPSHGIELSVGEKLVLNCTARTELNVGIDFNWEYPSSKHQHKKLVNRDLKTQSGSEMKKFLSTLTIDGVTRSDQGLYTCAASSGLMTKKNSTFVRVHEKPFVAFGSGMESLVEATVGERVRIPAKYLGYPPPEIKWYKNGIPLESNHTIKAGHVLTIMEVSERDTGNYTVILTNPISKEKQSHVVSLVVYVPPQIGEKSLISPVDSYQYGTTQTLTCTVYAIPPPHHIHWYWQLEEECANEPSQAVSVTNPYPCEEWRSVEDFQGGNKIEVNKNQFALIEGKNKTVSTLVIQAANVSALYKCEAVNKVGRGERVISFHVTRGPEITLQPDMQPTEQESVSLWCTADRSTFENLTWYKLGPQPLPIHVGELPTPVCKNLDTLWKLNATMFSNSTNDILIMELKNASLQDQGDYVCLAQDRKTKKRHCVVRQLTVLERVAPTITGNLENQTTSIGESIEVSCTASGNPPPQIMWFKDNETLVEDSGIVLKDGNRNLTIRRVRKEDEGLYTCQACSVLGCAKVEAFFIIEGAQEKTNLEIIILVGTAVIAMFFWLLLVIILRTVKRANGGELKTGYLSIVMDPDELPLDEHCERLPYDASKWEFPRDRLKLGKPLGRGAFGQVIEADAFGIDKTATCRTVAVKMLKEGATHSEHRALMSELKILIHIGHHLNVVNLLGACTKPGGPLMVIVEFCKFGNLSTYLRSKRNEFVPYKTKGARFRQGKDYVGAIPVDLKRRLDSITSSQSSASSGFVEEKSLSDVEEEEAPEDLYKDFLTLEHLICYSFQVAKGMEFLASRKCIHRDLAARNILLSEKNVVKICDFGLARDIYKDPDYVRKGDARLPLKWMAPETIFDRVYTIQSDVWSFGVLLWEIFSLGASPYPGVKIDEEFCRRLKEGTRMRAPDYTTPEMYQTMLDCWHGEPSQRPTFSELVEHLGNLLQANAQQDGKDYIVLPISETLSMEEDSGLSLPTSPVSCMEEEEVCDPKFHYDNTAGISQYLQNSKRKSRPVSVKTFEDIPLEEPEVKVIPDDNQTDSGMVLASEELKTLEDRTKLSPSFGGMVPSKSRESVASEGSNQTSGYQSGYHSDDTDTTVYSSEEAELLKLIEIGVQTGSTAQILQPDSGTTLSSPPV
Chain of CDK6/Cyclin D3 (Q00534 whole entry): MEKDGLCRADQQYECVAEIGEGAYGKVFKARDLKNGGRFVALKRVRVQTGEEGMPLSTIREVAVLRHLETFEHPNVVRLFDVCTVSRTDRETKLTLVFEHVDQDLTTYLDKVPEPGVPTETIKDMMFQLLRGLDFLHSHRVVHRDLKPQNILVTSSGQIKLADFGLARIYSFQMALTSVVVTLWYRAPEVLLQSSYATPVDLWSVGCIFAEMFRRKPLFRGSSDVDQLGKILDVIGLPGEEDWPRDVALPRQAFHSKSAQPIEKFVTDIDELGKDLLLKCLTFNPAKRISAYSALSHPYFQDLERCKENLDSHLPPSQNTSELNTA
Chain of CDK6/Cyclin D3 (P30281 whole entry partner): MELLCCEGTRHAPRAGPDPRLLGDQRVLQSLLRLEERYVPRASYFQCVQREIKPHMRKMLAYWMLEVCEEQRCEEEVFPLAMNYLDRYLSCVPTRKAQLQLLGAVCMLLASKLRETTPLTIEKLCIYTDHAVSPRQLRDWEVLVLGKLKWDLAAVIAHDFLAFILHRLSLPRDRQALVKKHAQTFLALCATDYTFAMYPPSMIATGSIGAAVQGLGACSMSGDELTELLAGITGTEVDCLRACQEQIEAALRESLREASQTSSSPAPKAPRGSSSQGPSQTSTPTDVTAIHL
T1 sequence (P47989 whole entry, species assumed): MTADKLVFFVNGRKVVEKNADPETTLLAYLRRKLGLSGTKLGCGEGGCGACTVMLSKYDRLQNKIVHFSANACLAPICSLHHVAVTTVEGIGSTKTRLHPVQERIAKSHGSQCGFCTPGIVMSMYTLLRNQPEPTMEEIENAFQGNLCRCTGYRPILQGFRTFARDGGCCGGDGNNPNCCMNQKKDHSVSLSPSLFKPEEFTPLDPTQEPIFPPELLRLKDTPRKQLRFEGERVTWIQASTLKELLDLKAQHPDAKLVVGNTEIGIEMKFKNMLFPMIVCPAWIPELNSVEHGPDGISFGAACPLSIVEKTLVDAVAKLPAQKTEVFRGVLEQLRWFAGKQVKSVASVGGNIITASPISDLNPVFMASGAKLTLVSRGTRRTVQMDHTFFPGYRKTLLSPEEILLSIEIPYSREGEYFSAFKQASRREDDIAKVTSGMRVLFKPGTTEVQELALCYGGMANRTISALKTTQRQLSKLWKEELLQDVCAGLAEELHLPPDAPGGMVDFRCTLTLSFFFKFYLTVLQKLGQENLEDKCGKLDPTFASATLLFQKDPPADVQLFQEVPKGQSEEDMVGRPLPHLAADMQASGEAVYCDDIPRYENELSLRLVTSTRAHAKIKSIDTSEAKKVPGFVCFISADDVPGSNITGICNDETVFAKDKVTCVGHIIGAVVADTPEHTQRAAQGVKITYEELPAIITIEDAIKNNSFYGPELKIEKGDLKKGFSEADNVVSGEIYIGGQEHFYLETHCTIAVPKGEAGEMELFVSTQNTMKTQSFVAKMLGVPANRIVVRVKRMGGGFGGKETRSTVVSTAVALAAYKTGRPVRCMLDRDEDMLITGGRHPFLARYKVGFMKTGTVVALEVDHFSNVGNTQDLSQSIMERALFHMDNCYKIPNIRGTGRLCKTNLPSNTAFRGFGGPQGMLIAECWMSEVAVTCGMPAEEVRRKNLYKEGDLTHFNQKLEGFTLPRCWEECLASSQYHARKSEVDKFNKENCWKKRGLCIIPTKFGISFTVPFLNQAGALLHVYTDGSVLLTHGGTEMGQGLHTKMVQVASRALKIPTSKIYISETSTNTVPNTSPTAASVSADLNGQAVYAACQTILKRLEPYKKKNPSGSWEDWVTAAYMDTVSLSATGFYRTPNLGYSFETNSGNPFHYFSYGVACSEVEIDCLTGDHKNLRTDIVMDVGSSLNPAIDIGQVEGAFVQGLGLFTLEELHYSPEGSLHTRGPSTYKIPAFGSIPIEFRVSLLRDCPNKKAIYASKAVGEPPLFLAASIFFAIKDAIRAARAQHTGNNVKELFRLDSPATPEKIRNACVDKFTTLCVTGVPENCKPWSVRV

SMILES: COc1ccc2c(c1)C(=O)C(=O)N2CCn1ncc2c(=O)[nH]cnc21 [6c, 1-[2-(1,5-Dihydro-4-oxopyrazolo[3,4-d]pyrimidin-1-yl)ethyl]5-methoxyindole-2,3-dione]
IC50 [1]: 30.2 µM
IC50 [2]: 93.3 µM
IC50 [3]: 47.9 µM

SMILES: O=C1C(=O)N(CCn2ncc3c(=O)[nH]cnc32)c2ccc(Cl)cc21 [6b, 5-Chloro-1-[2-(1,5-dihydro-4-oxopyrazolo[3,4-d]pyrimidin-1-yl)ethyl]indole-2,3-dione]
Cell percentage SubG1 ([8]; MV4-11, 1 μg mL^−1): 3.48 ± 1.178%
Cell percentage G2/M ([8]; MV4-11, 1 μg mL^−1): 17.67 ± 1.285%
Cell percentage S ([8]; MV4-11, 1 μg mL^−1): 27.15 ± 3.651%
Cell percentage G0/G1 ([8]; MV4-11, 1 μg mL^−1): 50.37 ± 4.619%
IC50 [1]: 16.2 µM
Selectivity index (SI) A498 [1]: 2.03
IC50 [2]: 15.1 µM
Selectivity index (SI) HepG2 [2]: 2.15
IC50 [9]: 5.85 µM
IC50 [3]: 13.2 µM
Selectivity index (SI) MDA-MB-231 [3]: 2.49

SMILES: O=C1C(=O)N(CCn2ncc3c(=O)[nH]cnc32)c2ccccc21 [6a, 1-[2-(1,5-Dihydro-4-oxopyrazolo[3,4-d]pyrimidin-1-yl)ethyl] indole-2,3-dione]
IC50 [5]: 43.7 ± 5.51 µM
IC50 [1]: 58.9 µM
IC50 [2]: 151 µM
IC50 [6]: 309 nM
IC50 [3]: 91.2 µM
IC50 [7]: 603 nM

SMILES: COc1ccc2c(c1)C(=O)C(=O)N2CCn1cnc2c(N)ncnc21 [7c, 1-[2-(6-Amino-9H-purin-9-yl)ethyl]-2,3-dihydro-5-methoxy-1H-indole-2,3-dione]
IC50 [1]: 182 µM
IC50 [2]: 77.6 µM
IC50 [3]: 135 µM

SMILES: CC(=O)c1c(C)c2cnc(Nc3ccc(N4CCNCC4)cn3)nc2n(C2CCCC2)c1=O [Palbociclib]
Cell cycle arrest phase [10]: cell cycle arrest at the G1 phase

SMILES: Nc1ncnc2c1ncn2CCN1C(=O)C(=O)c2ccccc21 [7a, 1-[2-(6-Amino-9H-purin-9-yl)ethyl]-2,3-dihydro-1H-indole-2,3-dione]
IC50 [3]: 209 µM

SMILES: O=C1C(=O)N(CCn2ncc3c(=O)[nH]cnc32)c2ccc(F)cc21 [6d, 5-Fluoro-1-[(2-(1,5-dihydro-4-oxopyrazolo[3,4-d]pyrimidin-1-yl)ethyl)]indole-2,3-dione]
IC50 [1]: 38.9 µM
IC50 [2]: 61.7 µM
IC50 [3]: 47.9 µM

SMILES: Nc1ncnc2c1ncn2CCN1C(=O)C(=O)c2cc(Cl)ccc21 [7b, 1-[2-(6-Amino-9H-purin-9-yl)ethyl]-5-chloro-2,3-dihydro-1H-indole-2,3-dione]
IC50 [5]: 66.1 µM
Increase in S phase relative to control ([8]; MV4-11, 10 μg mL^−1, p < 0.05): 1.49 fold
Cell percentage SubG1 ([8]; MV4-11, 10 μg mL^−1): 6.15 ± 2.74% and 6.15 ± 2.739%
Cell percentage G2/M ([8]; MV4-11, 10 μg mL^−1): 13.32 ± 2.763%
Cell percentage S ([8]; MV4-11, 10 μg mL^−1): 36.66 ± 4.326%
Cell percentage G0/G1 ([8]; MV4-11, 10 μg mL^−1): 44.36 ± 4.193%
IC50 [1]: 52.5 µM
Selectivity index (SI) A498 [1]: 1.37
IC50 [2]: 6.03 µM
Selectivity index (SI) HepG2 [2]: 11.89
IC50 [9]: 11.8 µM
IC50 [6]: 513 nM
IC50 [3]: 19.5 µM
Selectivity index (SI) MDA-MB-231 [3]: 3.64
IC50 [7]: 1510 nM

Continued, in another order:

IC50 [1]: 63.1 µM
IC50 [2]: 44.7 µM
IC50 [3]: 81.3 µM
SMILES: CNC(=O)c1cc(Oc2ccc(NC(=O)Nc3ccc(Cl)c(C(F)(F)F)c3)cc2)ccn1 [Sorafenib, reference compound]

IC50 [1]: 166 µM
IC50 [2]: 17.4 µM
IC50 [3]: 83.2 µM
SMILES: Nc1ncnc2c1ncn2CCN1C(=O)C(=O)c2cc(F)ccc21 [7d, 1-[2-(6-Amino-9H-purin-9-yl)ethyl]-2,3-dihydro-5-fluoro-1H-indole-2,3-dione]

IC50 [1]: 105 µM
IC50 [2]: 25.1 µM
SMILES: NC(=S)N/N=C1\C(=O)N(CCn2ncc3c(=O)[nH]cnc32)c2ccc(F)cc21 [8d, (2Z)-2-{5-Fluoro-2-oxo-1-[2-(4-oxo-1,5-dihydropyrazolo[3,4-d]pyrimidin-1-yl)ethyl]-1,2-dihydro-3H-indol-3-ylidene}hydrazine-1-carbothioamide]

Type of XO inhibition ([4]; Lineweaver–Burk plot): mixed
V max ([4]; inhibitor 0.1 μM): 1.51
K m ([4]; inhibitor 0.1 μM): 50
V max ([4]; inhibitor 1 μM): 1.33
K m ([4]; inhibitor 1 μM): 64
V max ([4]; inhibitor 10 μM): 0.55
K m ([4]; inhibitor 10 μM): 51
SMILES: Oc1ncnc2[nH]ncc12 [Allopurinol]

IC50 [5]: 21.9 µM
IC50 [1]: 14.1 µM
IC50 [2]: 13.2 µM
IC50 [6]: 70.8 nM
IC50 [3]: 53.7 µM
IC50 [7]: 67.6 nM
SMILES: NC(=S)N/N=C1\C(=O)N(CCn2ncc3c(=O)[nH]cnc32)c2ccc(Cl)cc21 [8b, (2Z)-2-{5-Chloro-2-oxo-1-[2-(4-oxo-1,5-dihydropyrazolo[3,4-d]pyrimidin-1-yl)ethyl]-1,2-dihydro-3H-indol-3-ylidene}hydrazine-1-carbothioamide]
Selectivity index (SI) A498 [1]: 2.45
Selectivity index (SI) HepG2 [2]: 2.60
Selectivity index (SI) MDA-MB-231 [3]: 0.63

IC50 [2]: 56.2 µM
SMILES: NC(=S)N/N=C1\C(=O)N(CCn2cnc3c(N)ncnc32)c2ccc(F)cc21 [9d, (2Z)-2-{5-Fluoro-2-oxo-1-[2-(6-aminopurine-9-yl)ethyl]-1,2-dihydro-3H-indol-3-ylidene}hydrazine-1-carbothioamide]
